The results in this text go back to PMC3900297 (Biotechnology and applied biochemistry, 2013).

Several values for one entry are separate records, joined by “and”; a condition that tells them apart may be missing. Equal entries are not always repeated. Where two headings read alike, the source gives them in different places.

One experiment deals with CYP261D1 (P450-PE36). Kind of experiment: absorbance spectral titration. The format is binding, Moritella sp. PE36. The following applies: 0.1 M Na-Hepes pH 7.4, 0.5 mM EDTA, 25 °C, ambient pressure. The method, boiled down:
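Recombinant His-tagged enzyme was expressed with […] and 0.5 mM IPTG for 48 h at 30 °C, then Ni-NTA purified. (+) and (−) forms were separated on cation-exchange and DEAE resins and dialyzed into Hepes/glycerol/KCl/TCEP. Titration spectra were taken in a stirred, thermostated cell and analysed by PCA/SVD against high-spin, low-spin and P420 standards. Spin-state changes were fitted to the tight-binding (square-root) equation.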

The target of another experiment is T1, CYP261C1 (P450-SS9) (Photobacterium profundum, UniProt Q6LGK6).
T1 sequence (Q6LGK6 1-480): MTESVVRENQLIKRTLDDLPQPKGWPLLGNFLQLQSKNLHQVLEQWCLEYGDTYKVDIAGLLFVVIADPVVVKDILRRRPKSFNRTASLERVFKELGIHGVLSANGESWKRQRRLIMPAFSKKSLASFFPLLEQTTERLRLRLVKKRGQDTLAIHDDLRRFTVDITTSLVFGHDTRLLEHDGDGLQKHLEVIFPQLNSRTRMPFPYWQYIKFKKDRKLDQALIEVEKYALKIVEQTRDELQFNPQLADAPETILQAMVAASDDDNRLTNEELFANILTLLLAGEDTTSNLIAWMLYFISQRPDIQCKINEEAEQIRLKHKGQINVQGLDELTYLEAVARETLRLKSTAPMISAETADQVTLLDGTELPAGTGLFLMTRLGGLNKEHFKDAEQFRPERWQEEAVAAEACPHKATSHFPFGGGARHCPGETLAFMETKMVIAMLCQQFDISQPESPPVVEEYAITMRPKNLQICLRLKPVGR
The experiment in a line: absorbance spectral titration. The following applies: μM. The experiment is classed as binding. An outline of the steps:
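Recombinant CYP261C1 expressed in E. coli TOPP3, Ni-NTA purified, then separated into (+) and (−) forms on cation/anion exchange. Fatty-acid titrations tracked by absorbance spectra at 25 °C in 0.1 M Na-Hepes pH 7.4 with 0.5 mM EDTA. Spectral series underwent PCA, with least-squares fitting to high-spin, low-spin and P420 standards. Kd came from the tight-binding (square-root) equation.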

Turning to `CCCCC/C=C\C/C=C\C/C=C\C/C=C\CCCC(=O)O` [Arachidonic acid], the Kd is 3.1 ± 0.6 µM on CYP261D1 (P450-PE36) (read-out: Arachidonic acid / KD, (+) conformer); 8.9 ± 2.2 µM at CYP261D1 (P450-PE36) (read-out: Arachidonic acid / KD, (−) conformer); 9.7 µM and 10.4 µM on CYP261C1 (P450-SS9) (Arachidonic acid / KD).
For the molecule `CCCCCCCCCCCCCC(=O)O` [Myristic acid], the Kd on CYP261D1 (P450-PE36) (read-out: Myristic acid / KD, (+) conformer) was 2.4 ± 0.7 µM; on CYP261D1 (P450-PE36) (read-out: Myristic acid / KD, (−) conformer), 3 ± 1 µM; on CYP261C1 (P450-SS9) (Myristic acid / KD), 8.1 µM and 3.6 µM.
